This sample holds only a part of the variants without activity.
B1: tRNA (parent)
chain: CUCUCGGUAGCCAAGUUGGUUUAAGGCGCAAGACUUUAAUUUAUCACUACGAAAUCUUGAGAUCGGGCGUUCGACUCGCCCCCGGGAGAUUUUUUCCUCGAGCAA

Variants of: B1
Assay: nonsense suppression (GFP-seq) (ratio to wild type); higher = more function; SUP4oc tRNA, yeast GFP reporter sort-seq
Procedure, shortened: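 Each variant's nonsense suppression (GFPSEQ) is a cell-share-weighted bin median GFP/RFP relative to the unmutated parent tRNA. Yeast with genome-integrated tRNA variants from a ~3% random-mutation library, a galactose-driven GFP ochre reporter and RFP were grown in raffinose/galactose medium with 80 mg/L adenine, then sorted into GFP/RFP bins for Illumina sequencing. Variants needed ≥100 reads and ≥30 cells.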

Variant | nonsense suppression
C12U C64A | ≤ 0.026
C12U C64U | ≤ 0.026
C12A A33G G67U | ≤ 0.026
A9U A24C G66C C83U G85A | ≤ 0.026
C12U G25C U57G C83G | ≤ 0.026
G10C C56G U71G | ≤ 0.026
A9U U20G | 0.12
C12U C75G | 1.23
A9U G85C | 0.0283
C11A A54C G59A U71C C80A G88C | ≤ 0.026
A9U U57G C77A G85A | ≤ 0.026
A9U A31G | 0.193
C11A G25C G61C | ≤ 0.026
C11U G18U U58G | ≤ 0.026
A13C A62G | 0.0702
G10C U71A A74U A87C | ≤ 0.026
C12A G25C C68G | ≤ 0.026
C11A A33G C77A C81G | ≤ 0.026
G10C G15C G32U U63A | ≤ 0.026
C11U U63G | 0.034
G10C A24U A30G A33U U55A C80U | ≤ 0.026
G10C U35A G66C G85U | ≤ 0.026
C12U A13U | 0.626
C12U A13C | 0.2

Variant | nonsense suppression
C12U A13G | 0.153
G10C G19U C64G | ≤ 0.026
A9U A14U | 0.0588
G10A G85U | ≤ 0.026
C12A G18U U70C G88U | ≤ 0.026
C12A U35A C81G | ≤ 0.026
C11U A24G G26C U71A | ≤ 0.026
C11U A33G A74C C83A | ≤ 0.026
C12U U16C | 0.853
C12U U16G | 0.785
C11U G28A A33G | ≤ 0.026
A9U C75U | 0.656
C12U U22G | 0.745
A13C C72U C81U | ≤ 0.026
A9G U63C A74U C75U C79U | ≤ 0.026
A9G U71C | 0.0266
C12U A23G | 0.0776
C12U G78U G84C | ≤ 0.026
C11G G26C A30C | ≤ 0.026
G10A C72A C80A | ≤ 0.026
C12U G84U | 0.117
C12U G25U | 0.192
C12U G25C | 0.184
C12U G25A | 1.19

Variant | nonsense suppression
G10A U70C G78C A89C | ≤ 0.026
C12U U35C | 0.0352
C12U G28U | 0.0705
C12U G28A | 0.51
C12U C29U | 0.206
C11A A30C U57A | ≤ 0.026
C11G G26C | 0.359
C12U U17C | 0.212
C12U A60U | 0.723
C12U A60G | 0.406
G10C G15U A33U | ≤ 0.026
C12A A31G | 0.0261
C12U | 0.773
C11A C12A U17G U22G G66A U76C A89C | ≤ 0.026
C12U A13C U20C A60C G85A | ≤ 0.026
A9U C12U | 0.29
C11G A13U A62C | ≤ 0.026
G10A C56U G73A | ≤ 0.026
G10U A13C | 0.0296
C11A U71A | ≤ 0.026
C11A U71C | ≤ 0.026
A9U A13U A24G | 0.212
G10A G28C G61C | ≤ 0.026
A9G U76A | 0.103

Variant | nonsense suppression
G10C C79U | ≤ 0.026
A9U G25U | ≤ 0.026
A9U G88A | 0.0329
C11G A23G C34A C81U | ≤ 0.026
C12U A33C C80G | ≤ 0.026
A13C C68G G88A | ≤ 0.026
C11U G61C | 0.0829
G10A G78U | 0.0324
G10A G78A | 0.0314
C11G A33G | ≤ 0.026
G10C U21A | ≤ 0.026
A9U C72G | 0.0446
C12A C77A G86U | ≤ 0.026
C12A G18U G66A U70C C77G C83U | ≤ 0.026
C12U U20C | 0.177
C12U U20G | 0.455
C12A G28C A31G U57G | ≤ 0.026
C12U C27U G61C | ≤ 0.026
C12G U70A | ≤ 0.026
A13C C27U | 0.0494
A9U U57G G65C | ≤ 0.026
C12U A23C G78C | ≤ 0.026
A13C A30U G85A | 0.157
C11A G61A | 0.22

Variant | nonsense suppression
A9U A24G | 0.0422
C12U C82U | 0.32
C11U G18U A60G | ≤ 0.026
A9U G19C G65C A74C | ≤ 0.026
G10U C12G A31U G32U C68G | ≤ 0.026
G10A A24C G85U | ≤ 0.026
C11U A24U | 0.031
G10U A31G | ≤ 0.026
G10U G85C | ≤ 0.026
A9U A60U | 0.0653
A9U C11G C68A | ≤ 0.026
G10U A54C G86C | ≤ 0.026
C12U C79U | 0.205
A13C A14U | 0.206
C12U A23C U70C | ≤ 0.026
C11A A30G | 0.0331
C11U G19U C64A | ≤ 0.026
G10A U21G G67C C79A | ≤ 0.026
G10A A33C C34U | ≤ 0.026
C12U G18U A30C G84A A89C | ≤ 0.026
C12A C34U | 0.94
C11A A13G | ≤ 0.026
G10A A14C C82A | ≤ 0.026
C11U C29G | ≤ 0.026

Variant | nonsense suppression
G10C G26A G65A A87U | ≤ 0.026
C12U U76G | 0.0906
C12U U76A | 0.244
C12U U76C | 0.818
A13C A60G | 0.392
A13C A60C | 0.29
A13C A60U | 1.07
C12U U70A | 0.048
A13C A31C U76A | ≤ 0.026
C11U A89C | ≤ 0.026
A13C C75G | 1.15
A13C C75U | 1.09
A13C C75A | 1.09
C11U C75A | 0.168
C11G C72G | ≤ 0.026
G10A A60U C68A | ≤ 0.026
G10C A54U | ≤ 0.026
C12U C56U | ≤ 0.026
C12U C56G | ≤ 0.026
G10U G32C | ≤ 0.026
G10A U58A A62G U70A | ≤ 0.026
C12U C81A | 0.0405
C12U A13G U21A | 0.0262
A9U G28C G85A | 0.0603

Variant | nonsense suppression
C12U A13U C79U | 0.0331
A9U G28U A62G U71G | ≤ 0.026
A9U G15A | 0.0449
G10U A30C U57C U63C | ≤ 0.026
C12G A33U U55C C72A G73A U76C | ≤ 0.026
C11U G66A | ≤ 0.026
G10U C27A G85A | 0.159
C11U A30G A31U U35G G67C U76C | ≤ 0.026
G10U U20G U57C | ≤ 0.026
C11U G84C A89C | ≤ 0.026
C11U G18C U20G U76G | ≤ 0.026
C12U U21A A31G | 0.214
C11U G85C A87G | ≤ 0.026
C12U C27U | 0.121
G10A A54C | 0.0309
C11U G61C A87U | ≤ 0.026
G10U C27A | 0.119
C11G C80G | ≤ 0.026
C11G A30U | ≤ 0.026
A13C A31U G61C | ≤ 0.026
C11G C12U G61C | ≤ 0.026
C12G G15A G19U | ≤ 0.026
C11U A62G U63A | ≤ 0.026
